Here are results for 22 compounds from PubChem BioAssay AID651560 (Sanford-Burnham Center for Chemical Genomics, 2012).

Each structure is given as a SMILES string. Out of some 360,000 compounds screened, about 820 (0.23%) were called active.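 Rule for the calls: active = compounds that cut the enzyme signal by at least half of the control window in the single-dose screen; inactive = the rest.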 The sample as a whole holds a higher share of actives than the screen did.

Low molecular weight phosphotyrosine protein phosphatase (Homo sapiens), sequence (P24666 whole entry, looked up): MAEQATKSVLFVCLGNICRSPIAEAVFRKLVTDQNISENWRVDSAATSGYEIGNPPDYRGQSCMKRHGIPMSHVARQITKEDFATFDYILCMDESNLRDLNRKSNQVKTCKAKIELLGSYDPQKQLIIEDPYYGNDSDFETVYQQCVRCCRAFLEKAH

The target in this assay is Low molecular weight phosphotyrosine protein phosphatase (Homo sapiens) (UniProt P24666). Nature of the assay: LMPTP phosphatase inhibitors, primary screen, biochemical, fluorescence intensity, uHTS (AID 651560).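 Note: plate controls were DMSO wells with enzyme plus substrate for no effect and substrate without enzyme for full effect.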 To be noted: recombinant LMPTP-A, OMFP fluorogenic substrate, at 20 µM, stronger effect = higher value. The method, boiled down:
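Buffer or medium: Bis-Tris pH 6.0, DTT, detergent; Assay system: LMPTP-A enzyme; Quantity: 0.625 nM enzyme; Detection: endpoint fluorescence intensity; Times: 50 min dark incubation at room temperature; Controls: substrate-only low control, DMSO enzyme-plus-substrate high control; Doses: single 20 µM dose; Read-out: percent inhibition versus substrate-only and uninhibited controls; Reagent: 400 µM OMFP.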
Regarding `COc1cc(OC)cc(C(=O)NNC(=O)Cc2cccs2)c1`, the inhibition is 1.69% (inactive).

Take `COc1ccc(Cc2nnc(NC(=O)Cc3cccs3)s2)cc1`: the inhibition is 76.7% (active).

Regarding `Cn1c(=O)[nH]c(=O)c2c1nc(NCCCn1ccnc1)n2Cc1cccc(Br)c1`, the inhibition is -1.82% (inactive).

With `C=CCOc1cccc(C2C(C(=O)c3ccc(C)o3)=C(O)C(=O)N2c2nnc(C)s2)c1` (configuration not stated), the inhibition was 0.72% (inactive).

Take `O=C(Nc1ccc(C2CC2(Cl)Cl)cc1)c1cccc([N+](=O)[O-])c1` (configuration not stated): the inhibition was 2.23% (inactive).

As for `Cc1c(Nc2nc3ccccc3nc2NS(=O)(=O)c2cccs2)c(=O)n(-c2ccccc2)n1C`, the inhibition is -0.947% (inactive).

In the case of `Cc1ccc(N2C(=O)C3C4C=CC(CC4)C3C2=O)cc1Br` (configuration not stated), the inhibition is -1.41% (inactive).

`O=C(COc1ccc([N+](=O)[O-])cc1)Nc1ccc(N2CCCC2)cc1`: the inhibition was 59.1% (active).

For `O=c1c2ccccc2nnn1CSc1nc2sc3c(c2c(=O)n1CC1CCCO1)CCC3` (configuration not stated), the inhibition was 4.21% (inactive).

As for `COc1cc(N2C(=O)c3ccccc3C2=O)c(Cl)cc1C(=O)OCC(=O)N1CCOCC1`, the inhibition is 0.755% (inactive).

As for `C/C(=N\Nc1nc2ccccc2[nH]1)c1cccs1`, the inhibition was 1.27% (inactive).

For the compound `C[C@H](NC(=O)NCCc1ccccc1)C(=O)O`, the inhibition is 0.573% (inactive).

In the case of `O=C(NCc1cccnc1)c1cc(C2CCCN(C(=O)CCCc3ccccc3)C2)on1` (configuration not stated), the inhibition was -0.488% (inactive).

As to `CCCn1c(N)c(N(CCOC)C(=O)C2CCCC2)c(=O)[nH]c1=O`, the inhibition was -0.34% (inactive).

With `O=C(CCc1nc2sc3c(c2c(=O)[nH]1)CCCC3)NCC(=O)Nc1ccccc1Br`, the inhibition was 9.36% (inactive).

`Brc1cnc2ccccc2c1N1CCCCC1`: the inhibition is 4.39% (inactive).

`CCOCCCNC(=O)C(NC(=O)Cc1c[nH]c2ccccc12)c1ccc(OC)cc1` (configuration not stated): the inhibition was -1.16% (inactive).

Regarding `Cc1ccc(S(=O)(=O)CCC(=O)OCC(=O)N(C)C2CCS(=O)(=O)C2)cc1` (configuration not stated), the inhibition was -1.13% (inactive).

Regarding `CCCNC(=O)NC(=O)COC(=O)CC(NC(N)=O)c1ccc(Cl)cc1` (configuration not stated), the inhibition is -1.19% (inactive).

Turning to `Cc1ccccc1NC(=O)Cc1nc(COC(=O)CNC(=O)c2ccc(Cl)cc2Cl)cs1`, the inhibition was 0.684% (inactive).

On to `COc1ccc(N(C)S(=O)(=O)c2cccc3nsnc23)cc1`, for which the inhibition was -1.17% (inactive).

As to `Cc1csc(=O)n1CC(=O)Nc1ccc(S(C)(=O)=O)cc1`, the inhibition is 0.0764% (inactive).
